CSC inhib: cancer stem cell inhibition. inhibition, % at 7.5 µM. cancer stem cell-like cells viability, luminescence. 1.1% of 300,000 active; in the data active = inhibition above about 75%; inconclusive = no clear call, values can overlap the other calls; tested in HMLE shEcad cells
Mdm2 MdmX PPI: disrupts the human Mdm2-MdmX interaction | O15151+Q00987 | SaOS-2 split-luciferase Mdm2/MdmX complementation, luminescence | inhibition, % at 8 µM | 3% of 330,000 active;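 active = inhibition of at least 50% at 8 µM in the primary screen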
T cruzi inh: T. cruzi replication inhibition; inhibition, % (test concentration not listed); T. cruzi beta-gal in NIH3T3, luminescence, 90 h; 1.4% of 300,000 active;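 active = mean inhibition across valid replicates above about 55%, limit read from the data; inconclusive = mean below that limit but half or more replicates reach it; inactive = mean below it, under half of replicates reach it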;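 note: signal also drops with host cell toxicity which is not excluded here; 0% = plate median of DMSO wells and 100% = zero luminescence signal; higher percent means less beta-gal luminescence so fewer parasites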
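Incubation – ≥90 h infection period, 3 h prior cell attachment · System – NIH/3T3 fibroblasts plus reporter T. cruzi · Doses – compound pinned at 50 nL/well, DMSO · Read-out basis – percent inhibition of parasite-derived β-gal signal · Signal – luminescent β-galactosidase signal after 60 min lysis · Also added – 5000 T. cruzi trypomastigotes/well · Medium – Low-serum DMEM with 2% FBS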
SKKanGAS inh: inhibitors of SKKanGAS S. pyogenes growth in kanamycin (SK-promoter or general growth effect) | inhibition, % at 7.5 µM | BacTiter-Glo, 6 h | 1.3% of 300,000 active;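 active = mean replicate score, as percent of positive control median, at least 50; inconclusive = mean below 50 but one replicate at or above 50; inactive = mean and every replicate below 50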;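 note: strain carries kanamycin resistance gene driven by streptokinase promoter and grows in 40 µg/ml kanamycin; loss of luminescence reflects streptokinase promoter inhibition or plain growth inhibition; 0% = median of DMSO wells and 100% = positive control at its reference dose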
Calb FLC: affects C. albicans growth with fluconazole; C. albicans CaCi-2 (fluconazole-resistant clinical isolate) + fluconazole, Alamar Blue growth, 48 h; growth inhibition, % (no concentration beside the values); 0.57% of 300,000 active; AID 1979;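 active = growth inhibition above about 58% in most replicates, limit read from the data, passing the limit was not always enough; inconclusive = exactly half the replicates above a set limit; inactive = most replicates below a set limit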;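 note: all wells also contain fluconazole at 8 µg/ml as a sub-toxic cotreatment; 0% = median of DMSO wells and 100% = median of geldanamycin control wells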
Beta apoptosis: blocks beta cell apoptosis. INS-1E cytokine-induced death, ATP luminescence, 48 h; percent of positive-control rescue, neutral wells zero. protection from apoptosis, % (concentration not given with the values). 0.8% of 300,000 active. AID 435005;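 active = Every replicate reaches about 75%, or at least half do and their mean reaches it too, limit read from the data; inconclusive = At least half of replicates reach the limit but their mean does not; inactive = Under half of replicates reach the limit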;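 note: 0% = cytokine-treated negative control wells and 100% = positive control rescue; higher means more ATP so stronger rescue from cytokine killing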
Mdm2-MdmX conf: human Mdm2/MdmX binding inhibition, confirmed; shares compounds with Mdm2 MdmX PPI; inhibition, % at 8 µM; luminescent assay; 55% of 10,000 active; in the data active = inhibition above about 40%
FLuc counter: inhibits full-length luciferase, flagging false Mdm2/MdmX hits | shares compounds with Mdm2 MdmX PPI | SaOS-2 full-length luciferase counterscreen, luminescence | inhibition, % at 8 µM | 77% of 6,200 active;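 active = mean inhibition at 8 µM reaching about 37%, which flags the compound as non-specific, limit read from the data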;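 note: p53-null SaOS-2 cells with luciferase driven by a doxycycline-inducible promoter; compound on cells about two nights before reading with doxycycline added after day one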
* marks the source's active call; other numbers are inactive results; u = inconclusive; x = no result shown. Shown are actives, neighbours in structure and some others; about 5.7% of the full set was active somewhere.

SMILES	CSC inhib	Mdm2 MdmX PPI	T cruzi inh	SKKanGAS inh	Calb FLC	Beta apoptosis	Mdm2-MdmX conf	FLuc counter
CC1(C)Cc2c(c(N3CCCC3)nc3sc4c(N5CCNCC5)ncnc4c23)CO1	10	58*	14	9	26	x	5	x
COc1cccc(/C=N/Nc2nc(Nc3ccc([N+](=O)[O-])cc3)nc(N3CCCC3)n2)c1O	x	96*	55*	73*	72*	60	89*	39*
COc1ccc(C(=O)NC(=S)N(C)C2CCCCC2)cc1	-19	-8	x	x	4	-2	x	x
CN1CCCC(CN2c3ccccc3Sc3ccccc32)C1 (stereo not given)	5	51*	14	0	x	x	19	x
O=C(CCc1nc2sc3c(c2c(=O)[nH]1)CCCC3)N1CCN(c2ccccc2)CC1	0	19	7	6	x	-2	x	x
O=C(CSc1ccc2nnc(CCNC(=O)c3ccccc3)n2n1)NCc1ccc(F)cc1	x	4	7	1	0	x	x	x
CCCOc1ccccc1NC(=O)Nc1ccccc1Cl	-8	12	-40	2	14	4	x	x
COc1ccc(NS(=O)(=O)c2cc(NC(=O)c3cc(F)c(F)c(F)c3F)ccc2N2CCCC2)cc1	43	61*	38	12	-11	0	30	x
CCCn1c(N)c(C(=O)CSc2nc(N)cc(=O)[nH]2)c(=O)n(C)c1=O	-9	1	x	x	x	-1	x	x
COc1cc(C#Cc2c(-c3cncn3C)n(C)c3ccc(-c4ccc(OC)c(OC)c4)cc23)cc(OC)c1	49	52*	x	x	x	13	23	x
CCC(C)N(CCNC(=O)c1ccc2c(c1)NC(=O)c1ccccc1S2)C1CCCCC1 (stereo not given)	16	67*	27	3	-30	2	48*	56*
COC(=O)c1[nH]c2ccc(C)cc2c1NC(=O)C(C)N1CCN(C2CCCCC2)CC1 (stereo not given)	-10	53*	-13	11	-9	-5	31	x
COc1ccc(-n2c(C)c([N+](=O)[O-])c3ccc(O)c(CN(C)C)c32)cc1	-6	79*	2	4	10	-10	90*	53*
CN1CCN(C2=Cc3ccc(Cl)cc3Sc3ccc(F)cc32)CC1	121*	60*	32	60*	29	9	29	x
Cc1ccccc1C(=O)Nc1ccc(O)c2c(=O)cc(-c3ccccc3Cl)oc12	6	5	-2	18	-10	1	x	x
COc1cc2c(cc1NC(=O)CSc1nnnn1-c1ccccc1)oc1ccccc12	-18	71*	17	5	6	16	33	x
COc1cc2nc(Nc3ccc(C)c(Cl)c3)nc(N)c2cc1OC	106*	93*	38	-13	-6	14	66*	88*
NC(=NCCc1c[nH]c2ccccc12)NC(=O)c1ccc(Cl)cc1	43	9	29	-2	4	-7	x	x
O=C(NC1=C(NC2CCS(=O)(=O)C2)C(=O)c2ccccc2C1=O)c1ccccc1 (stereo not given)	45	90*	-27	26	-8	41	60*	49*
COc1ccc(CN(C)C(=O)Cc2ccc(S(=O)(=O)N3CCOCC3)s2)cc1OC	-11	9	x	x	x	-5	x	x
CC1(c2ccccc2)CC(C)(C)n2c(O)c(C3=NC(=S)NC3=O)c3cccc1c32 (stereo not given)	20	68*	41	18	-2	4	25	x
O=S(=O)(NCC(c1ccco1)N1CCc2ccccc2C1)c1ccc(F)cc1 (stereo not given)	18	15	12	3	-8	-1	x	x
COc1cc(/C=N/NC(=O)c2cc(-c3cccc(OC(C)C)c3)nc3ccccc23)ccc1O	32	88*	17	25	23	6	59*	57*
CCCCNS(=O)(=O)c1ccc2nc(-c3cccnc3)cc(C(=O)NCC(OC)OC)c2c1	-9	2	-2	-5	5	2	x	x

Screening data: PubChem BioAssay, several laboratories
